A word on the ILS: it is the gain in survival time of treated over control animals, in per cent.

Each structure is given as a SMILES string.

Holding throughout (type): functional
The subject of assay [1] is Mus musculus. Description: Percent increase in median life span of BDF1 mice with P-388 leukemia at dose 12.5 mg/kg administered intraperitoneally; Range is 100-120% 1, 5, 9 days of ip treatment relative to tumor inoculation. The note with it: BDF1, P388, ip, 216 h, route intraperitoneal. In short, it runs like this:
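BDF1 or CDF1 mice given 10^6 ascitic leukemia cells ip, then dosed ip on days 1, 5 and 9. Read-out is percent increase in life span versus untreated controls. Cures were scored as survivors/total at 30 days; when cures reached 50% or more, the run was extended until a specific ILS could be calculated. T/C ≥125% counted as significant.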

For assay [2], the species on record is Mus musculus. Description: Cures is the number of survivors of the total treated mice (6) with advanced L-1210 leukemia, at 30 days. In short, it runs like this:
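Advanced L-1210 leukemia, with ip treatment on days 5, 9 and 13 relative to tumor inoculation.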

The subject of assay [3] is Mus musculus. Description: Percent increase in median life span of BDF1 mice with advanced L-1210 leukemia at dose 12.5 mg/kg administered intraperitoneally; treatment day +2 iv. The note with it: L1210.
For assay [4], the species on record is Mus musculus. The experiment in a line: Cures is the number of survivors of the total treated mice (10) with B-16 melanoma, at 60 days. In short, it runs like this:
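BDF1 mice were implanted ip with a homogenate from 0.05 g of B-16 melanoma and dosed ip on days 1-9. Cures are survivors over total at 60 days.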

The subject of assay [5] is Mus musculus. The experiment in a line: Percent increase in median life span of BDF1 mice with B-16 melanoma at dose 6.2 mg/kg administered intraperitoneally; 1-9 days of ip treatment relative to tumor inoculation. Conditions: BDF1, B16, ip, route intraperitoneal. In short, it runs like this: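 BDF1 mice were implanted ip with a homogenate from 0.05 g of B-16 melanoma. Ip dosing ran on days 1-9, starting 24 h after implant, in dose-response studies following NCI protocols. The read-out was percent increase in life span (ILS). T/C ≥125% was taken as significant.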

The species entered for assay [6] is Mus musculus. The experiment in a line: Cures is the number of survivors of the total treated animals(12 mice) with P-388 leukemia, at 30 days. In short, it runs like this: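 BDF1 or CDF1 mice given 10^6 ascitic P-388 leukemia cells ip, then treated ip on days 1, 5 and 9. Cures are survivors over total treated at 30 days.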

Take `CC1(C)CNC(N/N=C/c2c3ccccc3c(/C=N/NC3=NCC(C)(C)N3)c3ccccc23)=N1.Cl.Cl`: the ILS at 12.5 mg/kg was 100% with Mus musculus [1] and 28% in the assay on Mus musculus [3]. Also, the values for the Cures in the assay filed under Mus musculus [2], in the assay filed under Mus musculus [4] and in the assay listed under Mus musculus [6] were 0, 5 and 0, respectively. Also, the ILS at 6.2 mg/kg with Mus musculus [5] was greater than 248%.

For the origin of these results see ChEMBL document CHEMBL1122207, “Antitumor agents. 2. Bisguanylhydrazones of anthracene-9,10-dicarboxaldehydes” (1982).
